According to ChEMBL document CHEMBL3421532, “Synthesis and antiproliferative activity of α-branched α,β-unsaturated ketones in human hematological and solid cancer cell lines” (Eur J Med Chem, 2015):
Calls of active or inactive are those of the source. The calls are words filed in the database; no cut-off is given here.

What was measured:
[1] = Antiproliferative activity against human NB4 cells assessed as cell growth inhibition after 48 hrs by XTT assay; type: functional, cell-based; conditions: NB-4, 48 h
Procedure, shortened: (§1)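 NB4 grown in RPMI 1640 with 10% FBS and penicillin/streptomycin, A549 and MCF-7 in DMEM, all at 37 °C and 5% CO2. Cells seeded at 1.5∙10⁴ (NB4) or 1.0∙10⁴ (A549, MCF-7) per well. Adherent lines dosed 24 h after plating, NB4 shortly after. Triplicate concentrations from 0.1 to 100, DMSO control at 0.5% v/v. After 48 h exposure, XTT added for 2 h. A450 minus A690 read, GI50 reported with SE.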

A549 [2] = assay: Antiproliferative activity against human A549 cells assessed as cell growth inhibition after 48 hrs by XTT assay; type: functional, cell-based; conditions: A549, 48 h; procedure, shortened: as §1
MCF7 [3] = assay: Antiproliferative activity against human MCF7 cells assessed as cell growth inhibition after 48 hrs by XTT assay; type: functional, cell-based; conditions: MCF7, 48 h; procedure, shortened: as §1
NB-4 [4] = assay: Induction of cell death in human NB4 cells assessed as elevated sub-G1 population at 10 uM after 48 hrs by flow cytometry; type: functional, cell-based
Procedure, shortened: (§2)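 Cells seeded in 6-well plates at 1∙10⁶ (NB4) or 0.45∙10⁶ (A549, MCF-7) per well. Treated for 48 h at 10 (NB4, MCF-7), 20 and 30 (A549), or, for NB4, a lower 5; DMSO solvent control. Cell cycle phase distribution and sub-G1 measured by flow cytometry. Mean of two independent experiments.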

[5] = Cell cycle arrest in human NB4 cells assessed as increase in cell population at G0/G1 phase at 5 uM after 48 hrs by flow cytometry; type: functional, cell-based; conditions: NB-4; procedure, shortened: as §2
NB-4 [6] = assay: Induction of apoptosis in human NB4 cells at 5 uM after 24 to 48 hrs by annexin V binding assay; type: functional, cell-based
Procedure, shortened: (§3)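 Cells seeded in 6-well plates at 1∙10⁶ (NB4) or 0.45∙10⁶ (A549, MCF-7) per well. Treated at 5 (NB4), 20 and 30 (A549) or 10 (MCF-7). Apoptotic cell percentage measured by annexin V binding after 24 and 48 h. Mean of two independent experiments.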

NB-4 [7] = assay: Antiproliferative activity against human NB4 cells assessed as decrease in cell viability at 1 uM after 96 hrs by trypan blue exclusion test; type: functional, cell-based
Procedure, shortened: (§4)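 Log-phase NB4 cells at 0.5 × 10⁶ cells/ml were exposed to test agent alone or combined with 1 µM retinoic acid for 24, 48, 72 and 96 h. At each time point, aliquots were stained with 0.2% trypan blue, and viable and dead cells were counted on a hematocytometer.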

[8] = Cell cycle arrest at G0/G1 phase in human NB4 cells at 1 uM by flow cytometry; type: functional, cell-based; conditions: NB-4
[9] = Cell cycle arrest in human NB4 cells assessed as accumulation of cells at G0/G1 phase at 1 uM after 24 hrs by flow cytometry in presence of 1 uM all-trans retinoic acid; type: functional, cell-based; conditions: NB-4
NB-4 [10] = assay: Induction of granulocytic differentiation in human NB4 cells at 1 uM after 24 to 96 hrs by NBT assay; type: functional, cell-based
Procedure, shortened: (§5)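 NB4 cells were treated with agent, 1 µM retinoic acid, or both, for 24–96 h. Differentiation was scored as reduction of NBT to formazan after PMA stimulation. NBT-positive cells were counted in 5 non-overlapping fields at ×400 and averaged per field. Three independent experiments; mean ± SD.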

NB-4 [11] = assay: Acceleration of RA-induced granulocytic differentiation in human NB4 cells at 1 uM after 24 to 96 hrs by NBT assay in presence of 1 uM all-trans retinoic acid relative to control; type: functional; procedure, shortened: as §5
NB-4 [12] = assay: Induction of granulocytic differentiation in human NB4 cells at 1 uM after 48 hrs by CD11b assay (reference value: 8.5%); type: functional
NB-4 [13] = assay: Acceleration of RA-induced granulocytic differentiation in human NB4 cells at 1 uM after 48 hrs by CD11b assay in presence of 1 uM all-trans retinoic acid (reference value: 79.9%); type: functional
NB-4 [14] = assay: Antiproliferative activity against human NB4 cells assessed as decrease in cell viability at 1uM in presence of 1 uM all-trans retinoic acid after 96 hrs by trypan blue exclusion test; type: functional, cell-based; procedure, shortened: as §4
[15] = Cell cycle arrest in human NB4 cells assessed as increase in cell population at G2/M phase at 5 uM after 48 hrs by flow cytometry; type: functional, cell-based; conditions: NB-4; procedure, shortened: as §2
MCF7 [16] = assay: Cell cycle arrest in human MCF7 cells assessed as increase in cell population at G2/M phase at 10 uM after 48 hrs by flow cytometry; type: functional, cell-based; procedure, shortened: as §2
MCF7 [17] = assay: Cell cycle arrest in human MCF7 cells assessed as increase in cell population at S phase at 10 uM after 48 hrs by flow cytometry; type: functional, cell-based; procedure, shortened: as §2
NB-4 [18] = assay: Acceleration of RA-induced granulocytic differentiation in human NB4 cells in presence of all-trans retinoic acid relative to control; type: functional
[19] = Cell cycle arrest in human NB4 cells assessed as increase in cell population at S phase at 5 uM after 48 hrs by flow cytometry; type: functional, cell-based; conditions: NB-4; procedure, shortened: as §2
[20] = Induction of apoptosis in human NB4 cells assessed as cell death at 5 uM after 24 hrs by annexin V binding assay; type: functional, NB-4
Procedure, shortened: (§6)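 NB4 acute promyelocytic leukemia cells were grown in RPMI 1640 + GlutaMAX with 10% FBS and penicillin/streptomycin at 37 °C under 5% CO₂. Cells were seeded in 6-well plates at 1∙10⁶ per well and treated for 24 and 48 h; DMSO served as the solvent control. Apoptotic cells were quantified by annexin V binding. Values are the mean of two independent experiments.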

[21] = Induction of apoptosis in human NB4 cells assessed as cell death; type: functional, NB-4; procedure, shortened: as §6
MCF7 [22] = assay: Induction of apoptosis in human MCF7 cells at 10 uM after 24 to 48 hrs by annexin V binding assay; type: functional, cell-based; procedure, shortened: as §3
A549 [23] = assay: Cell cycle arrest in human A549 cells assessed as slight increase in cell accumulation at G2/M phase at 20 uM after 48 hrs by flow cytometry; type: functional, cell-based; procedure, shortened: as §2
A549 [24] = assay: Cell cycle arrest in human A549 cells assessed as slight increase in cell population at S phase at 20 uM after 48 hrs by flow cytometry; type: functional, cell-based; procedure, shortened: as §2
A549 [25] = assay: Cell cycle arrest in human A549 cells assessed as increase in cell population at S phase at 30 uM after 48 hrs by flow cytometry; type: functional, cell-based; procedure, shortened: as §2
A549 [26] = assay: Induction of apoptosis in human A549 cells at 20 to 30 uM after 24 to 48 hrs by annexin V binding assay; type: functional, cell-based; procedure, shortened: as §3

## COc1ccc(C(=O)/C(=C/c2ccc([N+](=O)[O-])cc2)CC(C)C)cc1
[1]
  IC50: 0.6 µM
A549 [2]
  IC50: > 100 µM
MCF7 [3]
  IC50: > 100 µM
NB-4 [4]
  Activity: Active
[5]
  Activity: Active
NB-4 [6]
  Activity: inactive
NB-4 [7]
  inhibition: Active
[8]
  Activity: inactive
[9]
  Activity: 18.2%
NB-4 [10]
  Activity: inactive
NB-4 [11]
  Activity: 8%
NB-4 [12]
  Activity: 9.5%
NB-4 [13]
  Activity: 87.9%
NB-4 [14]
  Activity: Active

## CC1=C(/C=C/C(C)=C/C=C/C(C)=C/C(=O)O)C(C)(C)CCC1
NB-4 [7]
  Activity: Active
[8]
  Activity: 17.3%

## C=C(C(=O)c1ccc(OC)cc1)C(O)c1ccc([N+](=O)[O-])cc1 (stereo not given)
[1]
  IC50: 5.4 µM
A549 [2]
  IC50: 23.8 µM
MCF7 [3]
  IC50: 11 µM
NB-4 [4]
  Activity: Active
[15]
  Activity: Active
MCF7 [16]
  Activity: Active
MCF7 [17]
  Activity: Active

## COc1cc2nc(N3CCCN(C)CC3)nc(NC3CCN(Cc4ccccc4)CC3)c2cc1OC
NB-4 [18]
  Activity: 10%

## C=C(C(=O)c1ccc(OC)cc1OC)C(OC(C)=O)c1ccc([N+](=O)[O-])cc1 (stereo not given)
[1]
  IC50: 5 µM
A549 [2]
  IC50: 43.5 µM
MCF7 [3]
  IC50: 10.4 µM
NB-4 [4]
  Activity: Active
[19]
  Activity: Active
[20]
  Activity: >50%

## COc1cccc2c1C(=O)c1c(O)c3c(c(O)c1C2=O)C[C@@](O)(C(=O)CO)C[C@@H]3O[C@H]1C[C@H](N)[C@H](O)[C@H](C)O1 [DOXORUBICIN]
[21]
  Activity: 80%

## O=[As][As+](=O)[O-] (stereo not given) [ARSENIC TRIOXIDE]
[21]
  Activity: 27%

## CCN(CC)C/C(=C\c1ccc([N+](=O)[O-])cc1)C(=O)c1ccc(OC)cc1
[1]
  IC50: 1.2 µM
A549 [2]
  IC50: 22 µM
MCF7 [3]
  IC50: 4.3 µM
NB-4 [4]
  Activity: Active
[19]
  Activity: Active
MCF7 [16]
  Activity: Active
MCF7 [17]
  Activity: Active
MCF7 [22]
  Activity: Active

## C=C(C/C(=C\c1ccc(OC(=O)c2ccccc2)cc1)C(=O)c1ccc(OC)cc1)C(=O)c1ccc(OC)cc1
[1]
  IC50: 6.7 µM
A549 [2]
  IC50: > 100 µM
MCF7 [3]
  IC50: > 100 µM
NB-4 [4]
  Activity: Active
[15]
  Activity: Active

## C=C(C(=O)c1ccc(OC)cc1)C(OC(C)=O)c1ccc(Cl)cc1Cl (stereo not given)
[1]
  IC50: 5.4 µM
A549 [2]
  IC50: 17.6 µM
MCF7 [3]
  IC50: 8.3 µM
NB-4 [4]
  Activity: Active
[19]
  Activity: Active
A549 [23]
  Activity: Active
A549 [24]
  Activity: Active
A549 [25]
  Activity: Active
MCF7 [16]
  Activity: Active
MCF7 [17]
  Activity: Active
[20]
  Activity: >50%
A549 [26]
  Activity: Active

## O=C(/C=C/c1cccc(S(=O)(=O)Nc2ccccc2)c1)NO [BELINOSTAT]
[21]
  Activity: 20%
NB-4 [18]
  Activity: 13%

## CC(=O)OC/C(=C\c1ccccc1F)C(=O)c1ccccc1
[1]
  IC50: 5.8 µM
A549 [2]
  IC50: 68.7 µM
MCF7 [3]
  IC50: 14.6 µM
NB-4 [4]
  Activity: Active
[19]
  Activity: Active
[20]
  Activity: >50%
